Data reported in the array DNA melting data of Ke et al. (doi:10.1101/2024.01.08.574731).

Legend:
[1] = melting temperature; fluorescence melt of hairpins on a sequencing array, two-state fit, raised by 9.35 °C to match UV melts; conditions: sodium 0.088 M
In short: (§1)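 Folding enthalpy and melting temperature come from bootstrapped two-state fits to Cy3 fluorescence of library hairpins carrying annealed Cy3 and quencher oligos on a sequenced MiSeq flow cell. Imaging was done in 50 mM Na-HEPES pH 8.0, 25 mM NaCl, stepping by 2.5 °C up to 60 °C, and signals were normalised to pre-quench Cy3 and to control constructs. Results of four replicates were combined by inverse variance, and fitted temperatures were raised by 9.35 °C to match UV melts.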

[2] = folding enthalpy; higher = less favourable; fluorescence melt of hairpins on a sequencing array, two-state fit; conditions: sodium 0.088 M
In short: as §1

GGCGCAGGAAACCACGCC ((((..(....)..))))
Tm [1]: 47.3 °C
folding enthalpy [2]: -35.3 kcal/mol

GGCGCAGGAAACTGCGTC (.(((((....))))).)
Tm [1]: 66.1 °C
folding enthalpy [2]: -20.6 kcal/mol

GGCGCCGAAAGGCAGGCC ((((((....)))..)))
Tm [1]: 64.9 °C
folding enthalpy [2]: -25.1 kcal/mol

GGCGCCGAAAGGCCTGCC ((((((....)))..)))
Tm [1]: 50.8 °C
folding enthalpy [2]: -16.6 kcal/mol

GGCGCCGAAAGGCGAGCC ((((((....)))..)))
Tm [1]: 57.6 °C
folding enthalpy [2]: -11.4 kcal/mol

GGCGCCGAAAGGCTCGCC ((((((....)))..)))
Tm [1]: 54.5 °C
folding enthalpy [2]: -19.1 kcal/mol

GGCGCCGAAAGGCTGGCC ((((((....)))..)))
Tm [1]: 62.3 °C
folding enthalpy [2]: -22.3 kcal/mol

GGCGCCGGAAACGACGCC ((((.((....)).))))
Tm [1]: 66.4 °C
folding enthalpy [2]: -33.6 kcal/mol

GGCGCCGGAAACGGCACC ((.((((....)))).))
Tm [1]: 60.5 °C
folding enthalpy [2]: -26.8 kcal/mol

GGCGCGACGAAAGTCGCC (((..(((....))))))
Tm [1]: 51.9 °C
folding enthalpy [2]: -5.55 kcal/mol

GGCGCGCCGAAAGGCGCC (((..(((....))))))
Tm [1]: 44.5 °C
folding enthalpy [2]: -4.97 kcal/mol

GGCGCGGGAAACCACGCC ((((.((....)).))))
Tm [1]: 61 °C
folding enthalpy [2]: -48.2 kcal/mol

GGCGCGTCGAAAGACGCC (((..(((....))))))
Tm [1]: 47.8 °C
folding enthalpy [2]: -7.03 kcal/mol

GGCGCTCGAAAGAGAGCC (((.(((....))).)))
Tm [1]: 67.2 °C
folding enthalpy [2]: -36.8 kcal/mol

GGCGCTGGAAACAGCGTC (.(((((....))))).)
Tm [1]: 65.9 °C
folding enthalpy [2]: -23 kcal/mol

GGCGGACGAAAGTCGGCC (((.(((....))).)))
Tm [1]: 69.3 °C
folding enthalpy [2]: -39.2 kcal/mol

GGCGGCGAAAGCCAGGCC ((((((....)))..)))
Tm [1]: 62 °C
folding enthalpy [2]: -18.8 kcal/mol

GGCGGCGAAAGCCGAGCC ((((((....)))..)))
Tm [1]: 58 °C
folding enthalpy [2]: -12.3 kcal/mol

GGCGGCGAAAGCCTCGCC ((((((....)))..)))
Tm [1]: 55.4 °C
folding enthalpy [2]: -20.8 kcal/mol

GGCGGCGAAAGCCTGCC ((((((....))).)))
Tm [1]: 68.5 °C
folding enthalpy [2]: -18.9 kcal/mol

GGCGGCGAAAGCCTTGCC ((((((....)))..)))
Tm [1]: 55.1 °C
folding enthalpy [2]: -19.2 kcal/mol

GGCGGCTCGAAAGAGGCC (((..(((....))))))
Tm [1]: 51.6 °C
folding enthalpy [2]: -11.4 kcal/mol

GGCGGGGCGAAAGCCGCC (((..(((....))))))
Tm [1]: 68.6 °C
folding enthalpy [2]: -19.9 kcal/mol

GGCGGGGGAAACCCCACC ((.((((....)))).))
Tm [1]: 56.1 °C
folding enthalpy [2]: -27.7 kcal/mol

GGCGGGTCGAAAGACGCC (((..(((....))))))
Tm [1]: 58 °C
folding enthalpy [2]: -24.8 kcal/mol

GGCGGTGGAAACATCGCC ((((.((....)).))))
Tm [1]: 63.1 °C
folding enthalpy [2]: -38.6 kcal/mol

GGCGTACGAAAGTATGCC (((.(((....))).)))
Tm [1]: 65.5 °C
folding enthalpy [2]: -41.9 kcal/mol

GGCGTCACGAAAGTGGCC (((..(((....))))))
Tm [1]: 50.3 °C
folding enthalpy [2]: -15.2 kcal/mol

GGCGTCGAAAGACAAGCC ((((((....)))..)))
Tm [1]: 55.2 °C
folding enthalpy [2]: -43.4 kcal/mol

GGCGTCGAAAGACAGGCC ((((((....)))..)))
Tm [1]: 55 °C
folding enthalpy [2]: -31.3 kcal/mol

GGCGTCGCGAAAGCGGCC (((..(((....))))))
Tm [1]: 58.7 °C
folding enthalpy [2]: -13 kcal/mol

GGCGTCGGAAACGATGCC (((.(((....))).)))
Tm [1]: 65.7 °C
folding enthalpy [2]: -38.2 kcal/mol

GGCGTCGGAAACGGCGTC (.((.((....)).)).)
Tm [1]: 53.9 °C
folding enthalpy [2]: -27.7 kcal/mol

GGCGTTACGAAAGTAGCC (((..(((....))))))
Tm [1]: 55 °C
folding enthalpy [2]: -39.7 kcal/mol

GGCGTTCCGAAAGGAGCC (((..(((....))))))
Tm [1]: 51.7 °C
folding enthalpy [2]: -20.5 kcal/mol

GGCGTTCGAAAGAAGCC (((.(((....))))))
Tm [1]: 50.8 °C
folding enthalpy [2]: -23.2 kcal/mol

GGCGTTCGAAAGAAGGCC (((.(((....))).)))
Tm [1]: 61.1 °C
folding enthalpy [2]: -39.4 kcal/mol
